Test results: ChEMBL document CHEMBL1141385, “Lignans from Dysosma versipellis with inhibitory effects on prostate cancer cell lines” (J Nat Prod, 2007)

How the values were obtained:
LNCaP = assay: Cytotoxicity against androgen sensitive human LNCaP cells; type: cell-based
How it was run: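 LNCaP (androgen-sensitive human prostate cancer) cells kept as monolayers in DMEM with 10% FBS, 2 mM L-glutamine, penicillin/streptomycin, 5% CO2. Seeded at 5000 cells/well, attached overnight, then exposed to compounds or DMSO vehicle for 48 h. MTS added for 2–4 h at 37 °C; formazan absorbance read at 490 nm. At least three experiments, each in triplicate.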

PC-3 = assay: Cytotoxicity against androgen-independent human PC3 cells; type: cell-based
How it was run: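 PC-3 (androgen-independent human prostate cancer) cells kept as monolayers in DMEM with 10% FBS, 2 mM L-glutamine, penicillin/streptomycin, 5% CO2. Plated at 3000 cells/well and left to attach overnight. Treated with compounds or DMSO vehicle for 48 h. Viability read by MTS (2–4 h, 37 °C) as absorbance at 490 nm. Run at least three times in triplicate.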

Row | SMILES | IC50 (LNCaP) [nM] | IC50 (PC-3) [nM]
1 | COc1cc([C@@H]2c3cc4c(cc3[C@H](O)[C@H]3COC(=O)[C@H]23)OCO4)cc(OC)c1O | 56 | 82
2 | COc1cc([C@@H]2c3cc4c(cc3C[C@H]3COC(=O)[C@@H]32)OCO4)cc(OC)c1O [4'-DEMETHYLDEOXYPODOPHYLLOTOXIN] | 150 | 140
3 | COc1cc(O)cc([C@@H](O)[C@@H]2CO[C@@H](c3ccc(O)c(OC)c3)[C@@H]2CO)c1 [DYSOSMAROL] | 16000 | 16000
4 | COc1cc([C@@H]2c3cc4c(cc3[C@H](O)[C@H]3COC(=O)[C@H]23)OCO4)cc(OC)c1OC [PODOFILOX] | 31 | 34
5 | COc1cc2c(O)c3c(c(-c4ccc5c(c4)OCO5)c2cc1OC)C(=O)OC3 [DIPHYLLIN] | 11500 | 7200
6 | COc1cc([C@@H]2c3cc4c(cc3C[C@H]3COC(=O)[C@@H]32)OCO4)cc(OC)c1OC [DESOXYPODOPHYLLOTOXIN] | 30 | 32
